Experimental data reported in ChEMBL document CHEMBL3632527 (J Med Chem, 2015).
Calls of active or inactive are those of the source. The rule behind the calls is not given here.

Experiments:
Translocator protein [1] = biological target: T1, Translocator protein (Homo sapiens, UniProt P30536); experiment: Displacement of [3H]PK11195 from TSPO in human HEK293T cell membranes incubated for 90 mins by competition radioligand binding assay; set-up: species or system HEK-293T
Translocator protein [2] = biological target: T1, Translocator protein; experiment: Displacement of [3H]PK11195 from TSPO in human T98G cell membranes incubated for 90 mins by competition radioligand binding assay
T98G [3] = experiment: Antiproliferative activity against human T98G cells at 1 to 100 uM incubated for 48 hrs by BrdU enzyme-linked immunosorbent assay; assay type: functional, cell-based
Procedure, shortened: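 Basal proliferation of T98G human glioma cells, which carry the Ala147 TSPO genotype without the rs6971 polymorphism, was measured with compounds alone at 1–100 μM.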

T98G [4] = experiment: Potentiation of antiproliferative activity of PK11195 at 100 uM against human T98G cells incubated for 48 hrs by BrdU enzyme-linked immunosorbent assay; assay type: functional, cell-based
T98G [5] = experiment: Cytotoxicity against human T98G cells assessed as cell viability in the presence of PK11195 after 48 hrs by cell titer blue staining based fluorescence method
T98G [6] = experiment: Cytotoxicity against human T98G cells assessed as cell viability after 48 hrs by cell titer blue staining based fluorescence method
T98G [7] = experiment: Potentiation of antiproliferative activity of PK11195 at 62.5 uM against human T98G cells incubated for 48 hrs by BrdU enzyme-linked immunosorbent assay; assay type: functional, cell-based
T98G [8] = experiment: Potentiation of antiproliferative activity of PK11195 against human T98G cells incubated for 48 hrs by BrdU enzyme-linked immunosorbent assay; assay type: functional, cell-based
T98G [9] = experiment: Potentiation of antiproliferative activity of PK11195 at 10 uM against human T98G cells incubated for 48 hrs by BrdU enzyme-linked immunosorbent assay; assay type: functional, cell-based

T1 sequence (P30536 whole entry): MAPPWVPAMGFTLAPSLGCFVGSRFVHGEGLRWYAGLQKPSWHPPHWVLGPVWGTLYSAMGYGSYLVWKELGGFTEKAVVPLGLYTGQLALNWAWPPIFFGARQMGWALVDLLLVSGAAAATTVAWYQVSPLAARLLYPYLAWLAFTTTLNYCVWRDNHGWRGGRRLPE

Row | Compound | Ki (Translocator protein [1]) | Ki (Translocator protein [2]) | Activity (T98G [3]) | Activity (T98G [4]) | Activity (T98G [5]) | Activity (T98G [6]) | Activity (T98G [7]) | EC50 (T98G [8]) | Activity (T98G [9])
1 | CCN(CC)C(=O)Cn1c(-c2ccc(OC)cc2)nc2c(C)nc(C)nc21 | > 10000 nM | > 10000 nM | inactive | inactive | Non-toxic | Non-toxic | – | – | –
2 | CCN(CC)C(=O)Cn1c(-c2ccc(OC)cc2)nc2c(C)cc(C)cc21 | 224 nM | 398 nM | inactive | – | Non-toxic | Non-toxic | Active | – | –
3 | CCN(CC)C(=O)Cn1c(-c2ccc(OC)cc2)nc2c(C)cc(C)nc21 | 29.1 nM | 144 nM | inactive | inactive | Non-toxic | Non-toxic | – | – | –
4 | CCN(CC)C(=O)Cn1c(-c2ccc(OC)cc2)cc2c(C)cc(C)cc21 | 28.1 nM | 806 nM | inactive | – | Non-toxic | Non-toxic | – | 14700 nM | Active
5 | CCN(CC)C(=O)Cc1c(-c2ccc(OC)cc2)nn2c(C)cc(C)nc12 | – | – | inactive | inactive | Non-toxic | Non-toxic | – | – | –
